Experimental data from different studies.
Compare with care: the assays were run in different laboratories.
Target: Dual specificity tyrosine-phosphorylation-regulated kinase 1A (DYRK1A, Homo sapiens, UniProt Q13627)
Read-out: enzyme activity
Mode: inhibitor

Compound | method | tested at | remaining activity [%]
COc1cc(Nc2cnc(C#N)c(O[C@H](C)CN(C)C)n2)ncc1-c1cnn(C)c1 | radiometric | 1 µM | 91
Cc1sc(C(=O)NC2COC2)cc1-n1cc(NC(=O)Nc2c(F)cccc2Cl)cn1 |  | 10 µM | 95.5
O=C(O)c1ccc2c(c1)nc(Nc1ccc(F)c(Cl)c1)c1ccncc12 | radiometric | 1 µM | 0
COc1cc(Cl)c(C(=O)N[C@@H](CN[C@H]2CC[C@@H](N)CC2)Cc2ccc(C#N)cc2)cc1-c1ccc(CN[C@H](C)c2ccc(C)cc2)o1 |  | 1 µM | 120
O=C(O)c1ccc2c3c1cccc3c(=O)n1c3ccccc3nc21 |  | 0.5 µM | 55.5
O=C(O)c1ccc2c(c1)nc(Nc1ccccc1Cl)c1ncncc12 | radiometric | 1 µM | 11
CC(C)(C)C(=O)c1sc(NC2CCCCC2)nc1N |  | 10 µM | 88
CC(C)(C)c1nc2c(s1)c1nc(N)ncc1c1ccc(NS(=O)(=O)c3c(F)cccc3F)c(F)c12 | radiometric | 1 µM | 88
COc1cc2nccc(Oc3ccc(NC(=S)NC(=O)c4ccccc4C)cc3)c2cc1OC |  | 0.5 µM | 95.4
COc1cccc(Nc2nc3cc(C(=O)O)ccc3c3cnccc23)c1 | radiometric | 1 µM | 2
Oc1cccc(-c2nc(N3CCOCC3)c3oc4ncccc4c3n2)c1 |  | 10 µM | 59
O=C(O)c1ccc2c(c1)nc(Nc1ccc3ccccc3c1)c1ccncc12 | radiometric | 1 µM | 2
CCN(CC)CCNC(=O)c1c(C)[nH]c(/C=C2\C(=O)Nc3ccc(Cl)cc32)c1C |  | 0.5 µM | 47.2
Cc1cnc(NC2CCOCC2)nc1-n1cnc(C(=O)NC(CN)c2cc(F)cc(Cl)c2)c1 (stereo not drawn) | radiometric | 1 µM | 84
O=C(O)c1ccc2c(c1)nc(NCCc1ccccc1)c1ccncc12 | radiometric | 1 µM | 10
